Where “and” joins values, the source holds several entries; their conditions need not be identical. Equal values may be shown once. Values belong to the substance of their own block, whether it stands above or below them.
Columns and labels:
[1] = tested on: CH1; assay: Compound was tested for in vitro growth inhibition of Ovarian carcinoma cell line panel CH1-R; type: functional, cell-based
Procedure, shortened: (§1)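 Ovarian lines grown as monolayers in DMEM with 10% FBS, insulin, hydrocortisone and L-glutamine under 6% CO2. Cells were seeded at 3–5 × 10³/well and left to attach overnight. Compounds were freshly dissolved in DMA or water and applied for 96 h in quadruplicate wells. Growth was measured by SRB and reported as IC50.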

[2] = tested on: SK-OV-3; assay: Compound was tested for in vitro growth inhibition of Ovarian carcinoma cell line panel SK-OV-3; type: functional, cell-based, Homo sapiens; procedure, shortened: as §1
[3] = tested on: ZR-75-1; assay: Compound was tested for in vitro growth inhibition of primary panel tumor cell line ZR-75-1; type: functional, cell-based, Homo sapiens
Procedure, shortened: (§2)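 Primary-panel lines kept in L15, RPMI 1640 plus pyruvate, or MEM, each with 10% FBS. Cells were seeded at 5×10^4–10^5 cells/mL, preincubated 24 h, then exposed 4 h to 0–200 μg/mL from a 2 mg/mL stock in 10% DMA/PBS. After washout and 72 h further growth, cells were read by SRB. IC50 was the concentration giving 50% survival versus untreated controls.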

[4] = tested on: HT-29; assay: Compound was tested for in vitro growth inhibition of primary panel tumor cell line HT-29/219; type: functional, cell-based, Homo sapiens; procedure, shortened: as §2
[5] = tested on: CH1; assay: Compound was tested for in vitro growth inhibition of Ovarian carcinoma cell line panel CH1; type: functional, cell-based; procedure, shortened: as §1
[6] = tested on: SW-620; assay: Compound was tested for in vitro growth inhibition of primary panel tumor cell line SW620; type: functional, cell-based, Homo sapiens; procedure, shortened: as §2
[7] = tested on: A2780; assay: Compound was tested for in vitro growth inhibition of Ovarian carcinoma cell line panel A2780; type: functional, cell-based, Homo sapiens; procedure, shortened: as §1
[8] = tested on: HT-1376; assay: Compound was tested for in vitro growth inhibition of primary panel tumor cell line HT1376; type: functional, cell-based, Homo sapiens; procedure, shortened: as §2
[9] = Solubility at 25 degrees Celsius in 1-Octanol; type: physicochemical
Procedure, shortened: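 A sample was tumbled in 1-octanol at 25 °C for 24 h and filtered. An aliquot was evaporated and the residue taken up in dilute aqua regia. Gold content was determined as for the aqueous samples, with indium as internal standard.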

[10] = Solubility at 25 degrees Celsius in water; type: physicochemical; conditions: buffer
Procedure, shortened: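 5–10 mg sample was tumbled in 5.0 mL water at 25 °C for 24 h and filtered. The solution was diluted as needed and gold was quantified with 1 ppm indium as internal standard.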

[11] = tested on: HX62 cell line; assay: Compound was tested for in vitro growth inhibition of Ovarian carcinoma cell line panel HX62; type: functional, cell-based, Homo sapiens; procedure, shortened: as §1
[12] = tested on: SW 1116; assay: Compound was tested for in vitro growth inhibition of primary panel tumor cell line SW1116; type: functional, cell-based, Homo sapiens; procedure, shortened: as §2
[13] = tested on: SK-OV-3; assay: Compound was tested for in vitro growth inhibition of primary panel tumor cell lines SK-OV-3; type: functional, cell-based, Homo sapiens; procedure, shortened: as §2
[14] = tested on: A2780; assay: Compound was tested for in vitro growth inhibition of Ovarian carcinoma cell line panel A2780-R; type: functional, cell-based, Homo sapiens; procedure, shortened: as §1
[15] = Range is evaluated. (Highest IC50/Lowest IC50); type: functional
[16] = tested on: Mus musculus; assay: Compound was evaluated for antitumor activity (T/C) in HT1376 carcinoma Xenograft, at a dosage 8.75 mg/kg on day 7; type: functional, organism-based; design: dose 8.75 mg/kg
Procedure, shortened: (§3)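 Nude mice carrying subcutaneous flank HT1376 fragments; treatment began once tumors were established and palpable, randomized into groups of 6 treated and 10 control mice. Dosing was ip as a suspension in 0.5% carboxymethylcellulose in 0.9% saline on days 0, 7, 14 and 21, at the MTD and two 2-fold dilutions. Tumors were measured on days 0-28. RTV = 100(mean volume at assessment)/(mean start volume); T/C = treated RTV/control RTV.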

[17] = tested on: Mus musculus; assay: Compound was evaluated for antitumor activity (T/C) in HT1376 carcinoma Xenograft, at a dosage 17.5 mg/kg on day 7; type: functional, organism-based; design: dose 17.5 mg/kg
Procedure, shortened: (§4)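 Subcutaneous HT1376 xenografts in nude mice, 6 per treated group and 10 controls. Intraperitoneal dosing as suspensions in 0.5% carboxymethylcellulose/0.9% saline on days 0, 7, 14, 21; tumors measured weekly to day 28. T/C = RTV of treated group / RTV of untreated control group; significance by t-test at the 5% level.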

[18] = tested on: Mus musculus; assay: Compound was evaluated for antitumor activity (RTV) in HT1376 carcinoma Xenograft, at a dosage 8.75 mg/kg on day 28; type: functional, organism-based; design: dose 8.75 mg/kg
Procedure, shortened: (§5)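 HT1376 tumor fragments implanted subcutaneously in nude mice flanks; mice with established palpable tumors randomized into groups of 6 (controls 10). Compounds given intraperitoneally as suspensions in 0.5% carboxymethylcellulose in 0.9% saline, on days 0, 7, 14 and 21. Tumor dimensions on days 0, 7, 14, 21, 28. RTV = 100(mean tumor volume at assessment)/(mean start volume).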

[19] = tested on: Mus musculus; assay: Compound was evaluated for antitumor activity (T/C) in HT1376 carcinoma Xenograft, at a dosage 35 mg/kg on day 21; type: functional, organism-based; design: dose 35 mg/kg; procedure, shortened: as §3
[20] = tested on: Mus musculus; assay: Compound was evaluated for antitumor activity (RTV) in HT1376 carcinoma Xenograft, at a dosage 35 mg/kg on day 21; type: functional, organism-based; design: dose 35 mg/kg; procedure, shortened: as §5
[21] = tested on: Mus musculus; assay: Compound was evaluated for antitumor activity (T/C) in HT1376 carcinoma Xenograft, at a dosage 17.5 mg/kg on day 28; type: functional, organism-based; design: dose 17.5 mg/kg; procedure, shortened: as §4
[22] = tested on: Mus musculus; assay: Compound was evaluated for antitumor activity (T/C) in HT1376 carcinoma Xenograft, at a dosage 8.75 mg/kg on day 14; type: functional, organism-based; design: dose 8.75 mg/kg; procedure, shortened: as §3
[23] = tested on: Mus musculus; assay: Compound was evaluated for antitumor activity (T/C) in HT1376 carcinoma Xenograft, at a dosage 17.5 mg/kg on day 14; type: functional, organism-based; design: dose 17.5 mg/kg; procedure, shortened: as §4
[24] = tested on: Mus musculus; assay: Compound was evaluated for antitumor activity (RTV) in HT1376 carcinoma Xenograft, at a dosage 35 mg/kg on day 7; type: functional, organism-based; design: dose 35 mg/kg; procedure, shortened: as §5
[25] = tested on: Mus musculus; assay: Compound was evaluated for antitumor activity (T/C) in HT1376 carcinoma Xenograft, at a dosage 35 mg/kg on day 28; type: functional, organism-based; design: dose 35 mg/kg; procedure, shortened: as §3
[26] = tested on: Mus musculus; assay: Compound was evaluated for antitumor activity (RTV) in HT1376 carcinoma Xenograft, at a dosage 17.5 mg/kg on day 7; type: functional, organism-based; design: dose 17.5 mg/kg; procedure, shortened: as §5
[27] = tested on: Mus musculus; assay: Compound was evaluated for antitumor activity (T/C) in HT1376 carcinoma Xenograft, at a dosage 35 mg/kg on day 14; type: functional, organism-based; design: dose 35 mg/kg; procedure, shortened: as §3
[28] = tested on: Mus musculus; assay: Compound was evaluated for antitumor activity (T/C) in HT1376 carcinoma Xenograft, at a dosage 8.75 mg/kg on day 28; type: functional, organism-based; design: dose 8.75 mg/kg; procedure, shortened: as §3
[29] = tested on: Mus musculus; assay: Compound was evaluated for antitumor activity (RTV) in HT1376 carcinoma Xenograft, at a dosage 17.5 mg/kg on day 21; type: functional, organism-based; design: dose 17.5 mg/kg; procedure, shortened: as §5
[30] = tested on: Mus musculus; assay: Compound was evaluated for antitumor activity (RTV) in HT1376 carcinoma Xenograft, at a dosage 17.5 mg/kg on day 14; type: functional, organism-based; design: dose 17.5 mg/kg; procedure, shortened: as §5
[31] = tested on: Mus musculus; assay: Compound was evaluated for antitumor activity (RTV) in HT1376 carcinoma Xenograft, at a dosage 8.75 mg/kg on day 21; type: functional, organism-based; design: dose 8.75 mg/kg; procedure, shortened: as §5
[32] = tested on: Mus musculus; assay: Compound was evaluated for antitumor activity (RTV) in HT1376 carcinoma Xenograft, at a dosage 35 mg/kg on day 28; type: functional, organism-based; design: dose 35 mg/kg; procedure, shortened: as §5
[33] = tested on: Mus musculus; assay: Compound was evaluated for antitumor activity (T/C) in HT1376 carcinoma Xenograft, at a dosage 35 mg/kg on day 7; type: functional, organism-based; design: dose 35 mg/kg; procedure, shortened: as §3
[34] = tested on: Mus musculus; assay: Compound was evaluated for antitumor activity (T/C) in HT1376 carcinoma Xenograft, at a dosage 17.5 mg/kg on day 21; type: functional, organism-based; design: dose 17.5 mg/kg; procedure, shortened: as §4
[35] = tested on: Mus musculus; assay: Compound was evaluated for antitumor activity (T/C) in HT1376 carcinoma Xenograft, at a dosage 8.75 mg/kg on day 21; type: functional, organism-based; design: dose 8.75 mg/kg; procedure, shortened: as §3
[36] = tested on: Mus musculus; assay: Compound was evaluated for antitumor activity (RTV) in HT1376 carcinoma Xenograft, at a dosage 8.75 mg/kg on day 14; type: functional, organism-based; design: dose 8.75 mg/kg; procedure, shortened: as §5
[37] = tested on: Mus musculus; assay: Compound was evaluated for antitumor activity (RTV) in HT1376 carcinoma Xenograft, at a dosage 8.75 mg/kg on day 7; type: functional, organism-based; design: dose 8.75 mg/kg; procedure, shortened: as §5
[38] = tested on: Mus musculus; assay: Compound was evaluated for antitumor activity (RTV) in HT1376 carcinoma Xenograft, at a dosage 35 mg/kg on day 14; type: functional, organism-based; design: dose 35 mg/kg; procedure, shortened: as §5
[39] = tested on: Mus musculus; assay: Compound was evaluated for antitumor activity (RTV) in HT1376 carcinoma Xenograft, at a dosage 17.5 mg/kg on day 28; type: functional, organism-based; design: dose 17.5 mg/kg; procedure, shortened: as §5

IC50 [2]: 42 µM
IC50 [4]: 19 µM
IC50 [6]: 205 µM
IC50 [7]: 3.7 µM
IC50 [8]: 10 µM
Solubility [9]: 170 µM
Solubility [10]: 430 µM
IC50 [13]: 10 µM
IC50 [14]: 35 µM
Substance: Oxalato[2-(dimethylamino)methyl]phenyl-C,N]gold-(III) Hemihydrate
IC50 [1]: 13 µM
IC50 [3]: 41 µM
IC50 [5]: 11 µM
IC50 [11]: 30 µM
IC50 [12]: 215 µM

Substance: Dichloro[2-(dimethylamino)methyl]phenyl-C,N]gold-(III)
Range [15]: 4.6 and 13.3

Substance: Malonato[2-(dimethylamino)methyl]phenyl-C,N]gold-(III)
T/C [16]: 1
T/C [17]: 1.01
RTV [18]: 1230
T/C [19]: 0.58
Range [15]: 7.3 and 11.1
RTV [20]: 488
T/C [21]: 0.76
T/C [22]: 1
T/C [23]: 0.88
RTV [24]: 210
T/C [25]: 0.77
RTV [26]: 266
T/C [27]: 0.57
T/C [28]: 1.17
RTV [29]: 699
RTV [30]: 451
RTV [31]: 894
RTV [32]: 816
T/C [33]: 0.8
T/C [34]: 0.83
T/C [35]: 1.06
RTV [36]: 513
RTV [37]: 264
RTV [38]: 292
RTV [39]: 802

— ChEMBL document CHEMBL1129059, “Antitumor properties of some 2-[(dimethylamino)methyl]phenylgold(III) complexes” (J Med Chem, 1996)
